Data on three compounds can be found in ChEMBL document CHEMBL4014306, “Pyrazolopyrimidines as Potent Stimulators for Transient Receptor Potential Canonical 3/6/7 Channels” (J Med Chem, 2017).

What all share (type): cell-based
The species entered for one assay is Rattus norvegicus. As to the kind of experiment: Agonist activity at TRPC6 in rat primary glomerular mesangial cells assessed as increase in intracellular calcium level at 1 uM by Fluo4-AM dye-based fluorescence assay. An outline of the steps: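 Rat glomerular mesangial cells, isolated by graded sieving from male Sprague–Dawley rats, collagenase-digested, cultured in RPMI 1640 with 17% FBS. Grown overnight on coverslips, then loaded with 10 μM Fluo4-AM and 0.02% pluronic F-127 for 1 h at 37 °C in 1 mM Ca2+ saline, pH 7.4. Compound at 1 μM. Confocal imaging, ex 488/em 515 nm, read as F/F0. For the 2-APB condition, 30 μM 2-APB for 2 min beforehand and kept during compound application.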
(A change in cytosolic calcium serves as a functional read-out for many receptors and channels.)

The target in assay [1] is T1, Short transient receptor potential channel 6 (Mus musculus) (UniProt Q61143).
T1 sequence (whole entry): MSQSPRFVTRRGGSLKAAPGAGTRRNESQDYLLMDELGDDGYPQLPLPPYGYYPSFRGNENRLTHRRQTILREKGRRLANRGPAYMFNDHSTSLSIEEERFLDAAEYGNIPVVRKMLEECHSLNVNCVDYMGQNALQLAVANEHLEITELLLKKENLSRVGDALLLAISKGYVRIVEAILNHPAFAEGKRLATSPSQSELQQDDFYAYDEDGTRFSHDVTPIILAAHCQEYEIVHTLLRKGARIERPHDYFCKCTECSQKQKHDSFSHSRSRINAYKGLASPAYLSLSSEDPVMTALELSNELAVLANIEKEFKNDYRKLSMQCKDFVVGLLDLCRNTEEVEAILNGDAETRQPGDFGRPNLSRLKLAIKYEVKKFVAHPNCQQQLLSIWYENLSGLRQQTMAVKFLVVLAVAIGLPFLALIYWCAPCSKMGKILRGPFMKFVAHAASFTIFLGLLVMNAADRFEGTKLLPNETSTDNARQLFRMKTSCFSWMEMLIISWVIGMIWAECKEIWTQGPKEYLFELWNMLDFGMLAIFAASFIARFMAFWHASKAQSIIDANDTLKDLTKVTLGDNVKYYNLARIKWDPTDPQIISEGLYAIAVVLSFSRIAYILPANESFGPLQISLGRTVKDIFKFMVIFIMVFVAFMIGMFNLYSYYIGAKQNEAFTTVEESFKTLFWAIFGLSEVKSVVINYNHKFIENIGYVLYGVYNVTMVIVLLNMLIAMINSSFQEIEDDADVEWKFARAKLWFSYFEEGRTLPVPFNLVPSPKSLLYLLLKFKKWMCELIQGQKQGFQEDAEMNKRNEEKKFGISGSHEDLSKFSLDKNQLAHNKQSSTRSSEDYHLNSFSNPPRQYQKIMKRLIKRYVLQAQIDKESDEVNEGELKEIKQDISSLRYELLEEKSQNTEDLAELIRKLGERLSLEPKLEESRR
Description: Agonist activity at mouse TRPC6 expressed in HEK293 cells co-expressing Gq11-PLCbeta fused M5 receptor assessed as increase in intracellular calcium level measured for 2.5 mins by Fluo-8-AM dye-based fluorescence assay.

For assay [2], the target named is T2, Short transient receptor potential channel 3 (Homo sapiens) (UniProt Q13507).
T2 sequence (whole entry): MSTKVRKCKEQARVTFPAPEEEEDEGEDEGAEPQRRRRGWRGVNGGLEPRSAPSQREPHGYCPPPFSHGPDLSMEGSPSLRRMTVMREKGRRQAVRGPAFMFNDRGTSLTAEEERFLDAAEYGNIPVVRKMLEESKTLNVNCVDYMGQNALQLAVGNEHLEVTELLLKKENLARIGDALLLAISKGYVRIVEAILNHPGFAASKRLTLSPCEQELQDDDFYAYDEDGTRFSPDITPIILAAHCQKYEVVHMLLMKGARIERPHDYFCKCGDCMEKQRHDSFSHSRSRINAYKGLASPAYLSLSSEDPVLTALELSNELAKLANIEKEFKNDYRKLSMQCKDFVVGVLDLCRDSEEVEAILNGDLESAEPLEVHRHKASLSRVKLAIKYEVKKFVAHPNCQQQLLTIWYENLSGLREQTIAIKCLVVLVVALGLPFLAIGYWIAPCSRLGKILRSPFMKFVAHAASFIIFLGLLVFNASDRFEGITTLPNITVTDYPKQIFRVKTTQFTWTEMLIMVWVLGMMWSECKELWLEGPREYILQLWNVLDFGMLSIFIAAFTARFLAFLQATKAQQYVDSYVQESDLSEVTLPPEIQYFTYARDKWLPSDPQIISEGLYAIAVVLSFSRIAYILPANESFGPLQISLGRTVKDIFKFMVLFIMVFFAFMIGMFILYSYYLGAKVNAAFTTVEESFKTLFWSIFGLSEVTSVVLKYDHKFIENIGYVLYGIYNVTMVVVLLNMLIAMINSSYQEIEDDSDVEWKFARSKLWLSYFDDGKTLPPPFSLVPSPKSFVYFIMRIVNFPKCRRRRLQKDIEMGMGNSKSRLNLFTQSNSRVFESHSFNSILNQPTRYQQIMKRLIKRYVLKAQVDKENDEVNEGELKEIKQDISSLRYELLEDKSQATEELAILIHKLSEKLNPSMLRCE
As to the kind of experiment: Agonist activity at human TRPC3 expressed in HEK293 cells assessed as induction of membrane depolarization measured for 2.5 mins in presence of 0.5 mM Ca2+ by FLIPR membrane potential dye-based fluorescence assay. An outline of the steps:
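HEK293 cells stably expressing human TRPC3, run on a FlexStation at 32 °C. Loaded with FMP dye, or Fluo-type Ca2+ dye with 2 mM probenecid. Extracellular NaCl/HEPES saline, pH 7.4, with 2 mM Ca2+ (standard) or 0.5 mM Ca2+. Read as F/F0. In 0.5 mM Ca2+, FMP EC50 from a Hill fit, n = 6.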

Assay [3] concerns the target T1, Short transient receptor potential channel 6 (Mus musculus). As to the kind of experiment: (§1) Agonist activity at mouse TRPC6 expressed in HEK293 cells co-expressing Gq11-PLCbeta fused M5 receptor assessed as induction of membrane potential depolarization measured for 2.5 mins by FLIPR assay. An outline of the steps:
(§2)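 Mouse TRPC6/M5 stable HEK293 cells loaded with FLIPR membrane potential dye in extracellular solution containing 2 mM CaCl2, pH 7.4. Varying compound concentrations are applied, with 1 μM carbachol as reference, and read on a microplate reader at 32 °C. The increase in fluorescence (ΔF/F0) indicates depolarization. The concentration–response curve gives EC50, n = 6.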

The target in assay [4] is T3, Short transient receptor potential channel 6 (Mus musculus, UniProt Q61143).
T3 sequence (Q61143 whole entry): T1 sequence (whole entry)
Described as §1. An outline of the steps: as §2

Assay [5] addresses T2, Short transient receptor potential channel 3 (Homo sapiens). Description: Agonist activity at human TRPC3 expressed in HEK293 cells assessed as induction of channel current at 10 uM measured for 2.5 mins in presence of 0.5 mM Ca2+ by whole cell patch-clamp method. An outline of the steps:
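Whole-cell recording of human TRPC3 HEK293 cells in bath with 0.5 mM Ca2+. Pipette had 400 nM free Ca2+ buffered by BAPTA. Ramps +100 to −100 mV every 1 s. Compound at 10 μM applied by perfusion; I–V compared against basal.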
Background: Patch clamp records ionic current or voltage across a cell membrane.

A short description of assay [6]: Selectivity ratio of EC50 for mouse TRPC6 expressed in HEK293 cells co-expressing Gq11-PLCbeta fused M5 receptor assessed as increase in intracellular calcium level to EC50 for human TRPC3 expressed in HEK293 cells assessed as induction of membrane depolarization in presence of 0.5 mM Ca2+.

As a reminder, the EC50 is the concentration giving half of the maximal effect.

Activity calls are given as the source filed them. The calls are words filed in the database; no cut-off is given here.

In the case of `Cc1nn2c(O)cc(C3CCN(C(=O)OCc4ccccc4)CC3)nc2c1-c1ccc(F)cc1`, in the assay listed under Rattus norvegicus, the result was Active.
As for `CCOC(=O)N1CCC(c2cc(O)n3nc(C)c(-c4ccc(F)cc4)c3n2)CC1`, the Activity result in assay [1], in assay [2] and in assay [3] was “Dose-dependent effect” each time. For the same compound, in assay [4], the EC50 was determined as 1400 nM. Also, the outcome in assay [5] was Active.
As to `CCOC(=O)N1CCC(c2cc(O)n3nc(C)c(-c4ccc(C(F)(F)F)cc4)c3n2)CC1`, the Ratio EC50 in assay [6] is > 70.
